Test results as given in ChEMBL document CHEMBL3352430, “4-Aminopyridyl-based CYP51 inhibitors as anti-Trypanosoma cruzi drug leads with improved pharmacokinetic profile and in vivo potency” (J Med Chem, 2014).

Legend:
Cytochrome P450 1A2 = target: T1, Cytochrome P450 1A2 (Homo sapiens, UniProt P05177); experiment: Inhibition of CYP1A2 in human liver microsomes at 1 uM; type: ADME
T1 sequence (P05177 whole entry): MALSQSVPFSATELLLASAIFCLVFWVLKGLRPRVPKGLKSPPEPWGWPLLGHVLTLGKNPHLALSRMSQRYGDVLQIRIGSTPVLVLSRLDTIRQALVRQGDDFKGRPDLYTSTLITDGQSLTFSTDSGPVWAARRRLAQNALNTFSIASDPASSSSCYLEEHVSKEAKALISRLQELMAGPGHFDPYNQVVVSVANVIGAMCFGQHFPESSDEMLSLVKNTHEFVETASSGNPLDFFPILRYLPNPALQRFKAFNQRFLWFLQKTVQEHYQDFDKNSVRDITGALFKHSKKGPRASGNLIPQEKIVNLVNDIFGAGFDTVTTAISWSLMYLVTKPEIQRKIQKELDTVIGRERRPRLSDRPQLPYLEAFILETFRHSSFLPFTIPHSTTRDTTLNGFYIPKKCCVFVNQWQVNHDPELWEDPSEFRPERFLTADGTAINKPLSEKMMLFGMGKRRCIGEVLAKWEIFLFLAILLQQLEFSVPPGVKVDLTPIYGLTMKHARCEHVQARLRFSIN

Liver microsome [1] = experiment: Half life in rat liver microsomes; type: ADME
[2] = Drug uptake in mouse fat at 50 mg/kg, po in 20% HP-beta-CD measured at 8 hrs post dose; type: ADME, organism-based, Adipose tissue; parameters: dose 50 mg/kg, route oral; conditions: in vivo
How it was run: (§1)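 Female Swiss Webster mice, 8 weeks old, given a single 50 mg/kg oral gavage dose in 20% HPβCD or 20% Kolliphor. Tissues taken from three mice at 2 and 8 h post dose. Homogenized by probe sonication in PBS (1:4 w/v), protein precipitated with acetonitrile, and compound measured by LC-MS/MS in μM.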

Cytochrome P450 2D6 = Cytochrome P450 2D6 (Homo sapiens, UniProt P10635); experiment: Inhibition of CYP2D6 in human liver microsomes at 1 uM; type: ADME
Chain of Cytochrome P450 2D6 (P10635 whole entry): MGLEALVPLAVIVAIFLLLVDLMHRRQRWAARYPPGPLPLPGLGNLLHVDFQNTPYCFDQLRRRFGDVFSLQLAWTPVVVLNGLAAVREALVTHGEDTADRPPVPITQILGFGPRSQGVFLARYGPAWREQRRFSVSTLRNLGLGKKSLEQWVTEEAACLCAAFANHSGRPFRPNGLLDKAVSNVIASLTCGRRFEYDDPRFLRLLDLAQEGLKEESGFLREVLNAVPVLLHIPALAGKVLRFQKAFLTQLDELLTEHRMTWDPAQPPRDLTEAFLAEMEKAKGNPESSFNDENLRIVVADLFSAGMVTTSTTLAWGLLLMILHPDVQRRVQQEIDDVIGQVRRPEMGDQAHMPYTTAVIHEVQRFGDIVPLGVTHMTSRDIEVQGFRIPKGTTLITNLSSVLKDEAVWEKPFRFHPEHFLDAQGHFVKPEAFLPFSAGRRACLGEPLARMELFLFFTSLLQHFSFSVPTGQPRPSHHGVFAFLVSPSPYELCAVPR

Liver [3] = experiment: Half life in mouse liver microsomes; type: ADME
Cytochrome P450 3A4 = Cytochrome P450 3A4 (Homo sapiens, UniProt P08684); experiment: Inhibition of CYP3A4 in human liver microsomes at 1 uM; type: ADME
Chain of Cytochrome P450 3A4 (P08684 whole entry): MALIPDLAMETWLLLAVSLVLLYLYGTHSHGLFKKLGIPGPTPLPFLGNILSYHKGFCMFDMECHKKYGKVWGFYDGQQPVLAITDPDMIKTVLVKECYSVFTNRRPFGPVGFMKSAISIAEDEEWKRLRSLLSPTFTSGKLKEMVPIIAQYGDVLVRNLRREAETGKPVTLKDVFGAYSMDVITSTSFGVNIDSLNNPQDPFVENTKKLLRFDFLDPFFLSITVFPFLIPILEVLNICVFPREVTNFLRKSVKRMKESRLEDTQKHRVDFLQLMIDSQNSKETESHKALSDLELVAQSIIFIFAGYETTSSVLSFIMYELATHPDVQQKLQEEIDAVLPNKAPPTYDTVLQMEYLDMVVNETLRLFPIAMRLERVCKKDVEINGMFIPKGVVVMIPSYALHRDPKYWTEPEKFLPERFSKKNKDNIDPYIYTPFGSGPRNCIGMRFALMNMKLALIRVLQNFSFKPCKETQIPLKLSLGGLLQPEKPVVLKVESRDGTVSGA

Trypanosoma cruzi [4] = experiment: Antitrypanosomal activity against Trypanosoma cruzi Y luc infected in mouse assessed as inhibition of parasitemia at 50 mg/kg, po bid in 20% Kolliphor administered for 4 consecutive days starting on day 3 of infection measured on day 7 post infection relative to vehicle-treated control; type: functional
How it was run: (§2)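 Female Swiss Webster mice, 8 weeks old, infected ip with 10^5 T. cruzi Y luc trypomastigotes. Only mice with detectable luminescence on day 3 were treated. Compound given by oral gavage bid for four days, as a suspension in 20% HPβCD or a solution in 20% Kolliphor, five mice per group. Vehicle group and benznidazole 50 mg/kg served as controls. On day 7, mice were injected ip with 150 mg/kg d-luciferin and imaged after 5 min under isoflurane. Percent inhibition calculated against untreated mice; two-tailed paired t test.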

Intestine [5] = experiment: Drug uptake in mouse intestine at 50 mg/kg, po in 20% Kolliphor measured at 8 hrs post dose; type: ADME, organism-based; parameters: dose 50 mg/kg, route oral; conditions: in vivo; how it was run: as §1
Trypanosoma cruzi [6] = experiment: Antitrypanosomal activity against Trypanosoma cruzi amastigotes infected in mouse C2C12 cells after 72 hrs by DAPI staining method; type: functional, organism-based; conditions: C2C12, 72 h
Heart [7] = experiment: Drug uptake in mouse heart at 50 mg/kg, po in 20% HP-beta-CD measured at 8 hrs post dose; type: ADME, organism-based; parameters: dose 50 mg/kg, route oral; conditions: in vivo; how it was run: as §1
Trypanosoma cruzi [8] = experiment: Antitrypanosomal activity against Trypanosoma cruzi Y luc infected in mouse assessed as inhibition of parasitemia at 25 mg/kg, po bid in 20% Kolliphor administered for 4 consecutive days starting on day 3 of infection measured on day 7 post infection relative to vehicle-treated control; type: functional; how it was run: as §2
Lung [9] = experiment: Drug uptake in mouse lung at 50 mg/kg, po in 20% Kolliphor measured at 8 hrs post dose; type: ADME, organism-based; parameters: dose 50 mg/kg, route oral; conditions: in vivo; how it was run: as §1
[10] = Drug uptake in mouse skeletal muscle at 50 mg/kg, po in 20% HP-beta-CD measured at 8 hrs post dose; type: ADME, organism-based, Muscle tissue; parameters: dose 50 mg/kg, route oral; conditions: in vivo; how it was run: as §1
Trypanosoma cruzi [11] = experiment: Antitrypanosomal activity against Trypanosoma cruzi Y luc infected in mouse assessed as inhibition of parasitemia at 40 mg/kg, ip bid in 60% DMSO administered for 4 consecutive days starting on day 3 of infection measured on day 7 post infection relative to vehicle-treated control
Cytochrome P450 2C9 = Cytochrome P450 2C9 (Homo sapiens, UniProt P11712); experiment: Inhibition of CYP2C9 in human liver microsomes at 1 uM; type: ADME
Chain of Cytochrome P450 2C9 (P11712 whole entry): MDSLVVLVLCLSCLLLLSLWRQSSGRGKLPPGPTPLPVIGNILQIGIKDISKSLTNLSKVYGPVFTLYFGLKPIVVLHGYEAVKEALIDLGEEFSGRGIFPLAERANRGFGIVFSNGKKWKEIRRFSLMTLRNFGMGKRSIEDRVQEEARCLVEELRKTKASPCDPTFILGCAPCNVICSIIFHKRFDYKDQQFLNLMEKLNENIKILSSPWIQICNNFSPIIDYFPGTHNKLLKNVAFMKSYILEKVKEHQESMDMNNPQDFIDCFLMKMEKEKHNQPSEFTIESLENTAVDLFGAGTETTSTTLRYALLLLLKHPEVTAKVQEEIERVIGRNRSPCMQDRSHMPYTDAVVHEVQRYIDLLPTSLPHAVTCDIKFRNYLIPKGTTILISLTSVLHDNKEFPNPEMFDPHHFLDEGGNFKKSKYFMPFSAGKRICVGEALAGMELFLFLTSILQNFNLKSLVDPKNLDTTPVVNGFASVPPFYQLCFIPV

Heart [12] = experiment: Drug uptake in mouse heart at 50 mg/kg, po in 20% Kolliphor measured at 8 hrs post dose; type: ADME, organism-based; parameters: dose 50 mg/kg, route oral; conditions: in vivo; how it was run: as §1
Liver [13] = experiment: Drug uptake in mouse liver at 50 mg/kg, po in 20% HP-beta-CD measured at 8 hrs post dose; type: ADME, organism-based; parameters: dose 50 mg/kg, route oral; conditions: in vivo; how it was run: as §1
[14] = Drug uptake in mouse fat at 50 mg/kg, po in 20% Kolliphor measured at 8 hrs post dose; type: ADME, organism-based, Adipose tissue; parameters: dose 50 mg/kg, route oral; conditions: in vivo; how it was run: as §1
C2C12 = experiment: Cytotoxicity against mouse C2C12 cells up to 10 uM; type: cell-based
How it was run: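 Mouse C2C12 myoblasts infected with T. cruzi CA-I/72, then exposed at 24 h postinfection to compound at 10 μM down to 5 pM in 5-fold steps for 72 h at 37 °C. Cells fixed in paraformaldehyde, stained with DAPI and scored by automated imaging. Triplicate wells; uninfected and infected untreated wells as controls.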

Liver microsome [15] = experiment: Half life in human liver microsomes; type: ADME
[16] = target: Sterol 14-alpha demethylase (Trypanosoma cruzi (strain CL Brener), UniProt Q7Z1V1); experiment: Binding affinity to Trypanosoma cruzi CYP51 by UV-vis titration method; conditions: read-out: Kd(app)
Chain of Sterol 14-alpha demethylase (Q7Z1V1 whole entry): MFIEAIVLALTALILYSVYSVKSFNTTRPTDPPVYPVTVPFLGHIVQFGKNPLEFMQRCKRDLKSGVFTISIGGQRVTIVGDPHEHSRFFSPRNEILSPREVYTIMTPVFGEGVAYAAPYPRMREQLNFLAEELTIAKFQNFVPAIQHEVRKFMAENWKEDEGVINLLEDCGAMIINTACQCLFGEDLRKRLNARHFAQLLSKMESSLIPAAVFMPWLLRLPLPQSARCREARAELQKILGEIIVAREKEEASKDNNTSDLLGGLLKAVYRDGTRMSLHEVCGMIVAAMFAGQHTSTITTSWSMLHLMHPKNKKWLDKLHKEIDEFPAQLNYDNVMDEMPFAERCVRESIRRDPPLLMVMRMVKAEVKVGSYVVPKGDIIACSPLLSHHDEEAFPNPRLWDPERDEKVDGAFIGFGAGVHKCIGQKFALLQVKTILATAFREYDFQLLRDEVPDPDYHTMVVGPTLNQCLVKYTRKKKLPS

Intestine [17] = experiment: Drug uptake in mouse intestine at 50 mg/kg, po in 20% HP-beta-CD measured at 8 hrs post dose; type: ADME, organism-based; parameters: dose 50 mg/kg, route oral; conditions: in vivo; how it was run: as §1
Liver [18] = experiment: Drug uptake in mouse liver at 50 mg/kg, po in 20% Kolliphor measured at 8 hrs post dose; type: ADME, organism-based; parameters: dose 50 mg/kg, route oral; conditions: in vivo; how it was run: as §1
Lung [19] = experiment: Drug uptake in mouse lung at 50 mg/kg, po in 20% HP-beta-CD measured at 8 hrs post dose; type: ADME, organism-based; parameters: dose 50 mg/kg, route oral; conditions: in vivo; how it was run: as §1
[20] = Drug uptake in mouse skeletal muscle at 50 mg/kg, po in 20% Kolliphor measured at 8 hrs post dose; type: ADME, organism-based, Muscle tissue; parameters: dose 50 mg/kg, route oral; conditions: in vivo; how it was run: as §1
[21] = Tmax in mouse at 50 mg/kg, po in 20% Kolliphor; type: ADME, organism-based; parameters: dose 50 mg/kg, route oral; conditions: in vivo
How it was run: (§3)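 Female Swiss Webster mice, 8 weeks old, given one oral gavage dose of 50 mg/kg as a 10 mg/mL preparation in the named vehicle (20% HPβCD suspension or 20% Kolliphor). Plasma sampled at about 0.25, 0.5, 1, 2, 4, 6, 8, 12 and 24 h, n = 3 per time point. Protein precipitated with 5 volumes acetonitrile, filtered, then LC-MS/MS. Values are averages of three mice.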

[22] = Half life in mouse at 50 mg/kg, po in 20% Kolliphor; type: ADME, organism-based; parameters: dose 50 mg/kg, route oral; conditions: in vivo; how it was run: as §3
[23] = AUClast in mouse at 50 mg/kg, po in 20% Kolliphor; type: ADME, organism-based; parameters: time 0 - last, dose 50 mg/kg, route oral; conditions: plasma; how it was run: as §3
[24] = Clearance in mouse at 50 mg/kg, po in 20% Kolliphor; type: ADME, organism-based; parameters: dose 50 mg/kg, route oral; conditions: in vivo; how it was run: as §3
[25] = Cmax in mouse at 50 mg/kg, po in 20% Kolliphor; type: ADME, organism-based; parameters: dose 50 mg/kg, route oral; conditions: in vivo; how it was run: as §3

Row | Structure (SMILES) | t1/2 (Liver microsome [1]) | Drug uptake [2] | t1/2 (Liver [3]) | Drug uptake (Intestine [5]) | Drug uptake (Heart [7]) | Drug uptake (Lung [9]) | Drug uptake [10] | Drug uptake (Heart [12]) | Drug uptake (Liver [13]) | Drug uptake [14] | t1/2 (Liver microsome [15]) | Drug uptake (Intestine [17]) | Drug uptake (Liver [18]) | Drug uptake (Lung [19]) | Drug uptake [20] | inhibition in vivo at 50 mg/kg (Trypanosoma cruzi [4]) | inhibition in vivo at 25 mg/kg (Trypanosoma cruzi [8]) | inhibition in vivo at 40 mg/kg (Trypanosoma cruzi [11]) | Activity (C2C12) | other results
1 | O=C(N[C@H](Cc1c[nH]c2ccccc12)C(=O)Nc1ccncc1)c1ccc(N2CCN(c3cccc(Cl)c3)CC2)cc1F | 21 min | Active | 33 min | Active | Active | Active | Active | Active | Active | Active | – | Active | Active | Active | Active | 97.6% | 73.6% | – | Non-toxic | –
2 | O=C(N[C@H](Cc1c[nH]c2ccccc12)C(=O)Nc1ccncc1)c1ccc(-c2ccc(OCc3ccc(F)cc3)c(F)c2)cc1F | 39 min | Active | 67 min | Active | Active | Active | Active | Active | Active | Active | 15 min | Active | Active | Active | Active | – | 75.6% | 96.9% | Non-toxic | –
3 | O=C(N[C@H](Cc1c[nH]c2ccccc12)C(=O)Nc1ccncc1)c1ccc(-c2ccc(F)c(F)c2)cc1F | – | Active | – | Active | Active | Active | Active | Active | Active | Active | – | Active | Active | Active | Active | 78.5% | 41.5% | 83.6% | Non-toxic | Tmax [21]: 120 min; half-life [22]: 197 min; AUC(0-t) [23]: 32.5 µM·h; CL/F [24]: 53.8 mL/min/kg; Cmax [25]: 3.71 µM

Further lines, with some results ahead:

Row | t1/2 (Liver microsome [1]) | Drug uptake [2] | t1/2 (Liver [3]) | Drug uptake (Intestine [5]) | Drug uptake (Heart [7]) | Drug uptake (Lung [9]) | Drug uptake [10] | Drug uptake (Heart [12]) | Drug uptake (Liver [13]) | Drug uptake [14] | t1/2 (Liver microsome [15]) | Drug uptake (Intestine [17]) | Drug uptake (Liver [18]) | Drug uptake (Lung [19]) | Drug uptake [20] | Structure (SMILES) | inhibition in vivo at 50 mg/kg (Trypanosoma cruzi [4]) | inhibition in vivo at 25 mg/kg (Trypanosoma cruzi [8]) | inhibition in vivo at 40 mg/kg (Trypanosoma cruzi [11]) | Activity (C2C12) | other results
4 | 31 min | Active | 51 min | Active | Active | Active | Active | Active | Active | Active | 33 min | Active | Active | Active | Active | O=C(N[C@H](Cc1c[nH]c2ccccc12)C(=O)Nc1ccncc1)c1ccc(-c2cccc(C(F)(F)F)c2)cc1F | 99.2% | 74.7% | 98.5% | Non-toxic | inhibition (INH) (Cytochrome P450 1A2): -16%; inhibition (INH) (Cytochrome P450 2D6): 14%; inhibition (INH) (Cytochrome P450 3A4): 7%; EC50 (Trypanosoma cruzi [6]): 39 nM; inhibition (INH) (Cytochrome P450 2C9): 92%; Kd [16]: 80 nM
5 | 18 min | Active | 13 min | Active | Active | Active | Active | Active | Active | Active | 64 min | Active | Active | Active | Active | CC(=O)N1CCN(c2ccc(C(=O)N[C@H](Cc3c[nH]c4ccccc34)C(=O)Nc3ccncc3)c(F)c2)CC1 | – | – | 52% | Non-toxic | –
6 | – | Active | – | Active | Active | Active | Active | Active | Active | Active | – | Active | Active | Active | Active | O=C(N[C@H](Cc1c[nH]c2ccccc12)C(=O)Nc1ccncc1)c1ccc(-c2cc(F)ccc2F)cc1F | – | 72.2% | 35.4% | Non-toxic | –
7 | 20 min | Active | – | Active | Active | Active | Active | Active | Active | Active | – | Active | Active | Active | Active | O=C(N[C@H](Cc1c[nH]c2ccccc12)C(=O)Nc1ccncc1)c1ccc(-c2cccc(F)c2)cc1F | 71.3% | 47.4% | 51.6% | Non-toxic | –
